As a reminder, the bioavailability is dose-corrected exposure relative to a reference, in per cent.

The values below come from ChEMBL document CHEMBL3608239, “Identification and optimisation of a 4',5-bisthiazole series of selective phosphatidylinositol-3 kinase alpha inhibitors” (Bioorg Med Chem Lett, 2015).

The nature of data set [1]: Permeability of the compound from apical to basolateral side in human Caco2 cells. It counts as ADME, cell-based. The following applies: Caco-2, read-out: permeability. For orientation: Caco-2 monolayers are a common model of the intestinal barrier.
Data set [2] in a line: Permeability of the compound from basolateral to apical side in human Caco2 cells. The settings on record: Caco-2, read-out: permeability. Format: ADME, cell-based.
Data set [3] is described as follows: Plasma concentration in athymic nude mouse at 10 mg/kg, iv after 2 hrs. Format: ADME, organism-based. The essentials: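 Female athymic nude mice, conscious, with free access to food, given a bolus intravenous dose of 10 mg kg-1. Plasma levels measured 1 and 2 h after dosing.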
Data set [4] in a line: Oral bioavailability in Sprague-Dawley rat at 3 mg/kg. It counts as ADME, organism-based. The settings on record: in vivo. The procedure, abridged:
(§1)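 Female Sprague-Dawley rats, conscious, permanently cannulated, with free access to food. Dosed 1.0 mg kg-1 intravenously or 3.0 mg kg-1 orally as a suspension. Blood levels followed from 5 min to 48 h after dosing.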

In the next data set the test system is Rattus norvegicus. Kind of data set: Volume of distribution in Sprague-Dawley rat at 3 mg/kg, po. It counts as ADME, organism-based. The settings on record: in vivo. The essentials:
as §1

Regarding `Cc1nc(NC(=O)N2CCC[C@H]2C(N)=O)sc1-c1ccc(S(C)(=O)=O)c(F)c1`, the Papp A→B in data set [1] is 1.4 ×10⁻⁶ cm/s. The Papp B→A in data set [2] was 7.7 ×10⁻⁶ cm/s.
For the compound `Cc1nc(NC(=O)N2CCC[C@@]2(C)C(N)=O)sc1-c1csc(C(C)(C)C)n1`, the concentration at 2 h in data set [3] was below 50 nM. For the same compound, in data set [1], the Papp A→B stood at 14.5 ×10⁻⁶ cm/s. In addition, the Papp B→A in data set [2] was determined as 17.4 ×10⁻⁶ cm/s.
In the case of `Cc1nc(NC(=O)N2CC[C@H](C)[C@H]2C(N)=O)sc1-c1csc(C(C)(C)C)n1`, in data set [1], the Papp A→B was 11.1 ×10⁻⁶ cm/s. The Papp B→A in data set [2] was 17.4 ×10⁻⁶ cm/s.
In the case of `Cc1nc(NC(=O)N2CC[C@H](O)[C@H]2C(N)=O)sc1-c1csc(C(C)(C)C)n1`, in data set [1], the Papp A→B is 0.9 ×10⁻⁶ cm/s. Besides, the Papp B→A in data set [2] is 12.4 ×10⁻⁶ cm/s.
For `Cc1nc(NC(=O)N2C[C@H](F)C[C@H]2C(N)=O)sc1-c1csc(C(C)(C)C)n1`, in that order: 5.5 ×10⁻⁶ cm/s and 20.7 ×10⁻⁶ cm/s.
For `Cc1nc(NC(=O)N2C[C@H](O)C[C@H]2C(N)=O)sc1-c1csc(C(C)(C)C)n1`, in that order: 0.7 ×10⁻⁶ cm/s and 8.4 ×10⁻⁶ cm/s.
For `Cc1nc(NC(=O)N2C[C@@H](O)C[C@H]2C(N)=O)sc1-c1csc(C(C)(C)C)n1`, in that order: 1.2 ×10⁻⁶ cm/s and 20.8 ×10⁻⁶ cm/s.
For `Cc1nc(NC(=O)N2C[C@H](N(C)C)C[C@H]2C(N)=O)sc1-c1csc(C2(C)CC2)n1`, the bioavailability in data set [4] was 59%. Also, the Vd in the data set with Rattus norvegicus came out at 3.3 L/kg.
